Source: ChEMBL document CHEMBL6153064, “Structure-based discovery of novel diarylpyrimidines as potent and selective Non-Nucleoside reverse transcriptase inhibitors: From CH(CN)-Biphenyl-Diarylpyrimidines to CNNH2-Biphenyl-Diarylpyrimidines” (Eur J Med Chem, 2025)

Key:
[1] = Cytotoxicity against human MT4 cells by MTT assay; type: toxicity, cell-based
[2] = system: Human immunodeficiency virus 1; assay: Antiviral activity against wild type HIV-1 IIIB infected in human MT4 cells […]; type: functional, organism-based; conditions: Human immunodeficiency virus 1, IIIB
[3] = Selectivity index, ratio of CC50 for cytotoxicity against human MT4 cells to EC50 for antiviral activity against wild type HIV-1 IIIB infected in human MT4 cells; type: toxicity, cell-based; conditions: read-out: Ratio CC50/EC50
Outline: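 Selectivity index calculated as CC50/EC50 ratio, both values from MTT viability readout in MT-4 cells, antiviral arm using wild-type HIV-1 IIIB.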

[4] = system: Human immunodeficiency virus 1; assay: Antiviral activity against HIV-1 harboring E138K mutant infected in human MT4 cells […]; type: functional, organism-based; conditions: Human immunodeficiency virus 1, MT4
[5] = system: Human immunodeficiency virus 1; assay: Antiviral activity against HIV-1 harboring Y188L mutant infected in human MT4 cells assessed as inhibition of virus-induced cytopathic effect by MTT assay; conditions: Human immunodeficiency virus 1, MT4
[6] = system: Human immunodeficiency virus 1; assay: Antiviral activity against HIV-1 harboring L100I mutant infected in human MT4 cells […]; type: functional, organism-based; conditions: Human immunodeficiency virus 1, MT4
[7] = system: Human immunodeficiency virus 1; assay: Antiviral activity against HIV-1 harboring Y181C mutant infected in human MT4 cells […]; type: functional, organism-based; conditions: Human immunodeficiency virus 1, MT4
[8] = biological target: Human immunodeficiency virus type 1 reverse transcriptase (Human immunodeficiency virus 1, UniProt Q72547); assay: Inhibition of wild type HIV-1 Reverse transcriptase
[9] = system: Human immunodeficiency virus 1; assay: Antiviral activity against HIV-1 harboring K103N mutant infected in human MT4 cells […]; type: functional, organism-based; conditions: Human immunodeficiency virus 1, MT4

SMILES	CC50 [1]	EC50 [2]	selectivity ratio [3]	EC50 [4]	EC50 [5]	EC50 [6]	EC50 [7]	IC50 [8]	EC50 [9]
CC(C)NC(c1ccnc(Nc2ccc(C#N)cc2)n1)c1ccc(-c2ccc(C#N)cc2)cc1F (stereo unspecified)	45000 nM	649 nM	70						
N#Cc1ccc(Nc2nccc(/C(=N/N)c3c(F)cc(-c4ccc(C#N)cc4)cc3F)n2)cc1	23000 nM	9 nM	2480	38 nM	> 23100 nM	16 nM	64 nM	31 nM	44 nM
CCNC(c1ccnc(Nc2ccc(C#N)cc2)n1)c1ccc(-c2ccc(C#N)cc2)cc1OC (stereo unspecified)	20000 nM	326 nM	60						
O=C1Nc2ccc(Cl)cc2[C@@](C#CC2CC2)(C(F)(F)F)O1 [EFAVIRENZ]	> 6300 nM						8 nM		
C/N=C(/c1ccnc(Nc2ccc(C#N)cc2)n1)c1ccc(-c2ccc(C#N)cc2)cc1OC(F)(F)F	> 251000 nM	13 nM	> 19100	122 nM	20100 nM	301 nM	361 nM	221 nM	281 nM
N#Cc1ccc(Nc2nccc(/C(=N/N)c3ccc(-c4ccc(C#N)cc4)cc3C(F)(F)F)n2)cc1	68000 nM	31 nM	2170	68 nM	1140 nM	58 nM	134 nM	58 nM	106 nM
C/N=C(/c1ccnc(Nc2ccc(C#N)cc2)n1)c1ccc(-c2ccc(C#N)cc2)cc1C(F)(F)F	119000 nM	35 nM	3280	290 nM	3030 nM	352 nM	435 nM	180 nM	415 nM
CCCNC(c1ccnc(Nc2ccc(C#N)cc2)n1)c1ccc(-c2ccc(C#N)cc2)cc1C (stereo unspecified)	> 273000 nM	146 nM	> 1870						
COc1cc(-c2ccc(C#N)cc2)ccc1C(NC(C)C)c1ccnc(Nc2ccc(C#N)cc2)n1 (stereo unspecified)	20000 nM	211 nM	94						
CC(C)NC(c1ccnc(Nc2ccc(C#N)cc2)n1)c1ccc(-c2ccc(C#N)cc2)cc1OC(F)(F)F (stereo unspecified)	23000 nM	927 nM	24						
Cc1ccnc2c1NC(=O)c1cccnc1N2C1CC1 [NEVIRAPINE]					> 15000 nM	2060 nM			
Cc1cc(-c2ccc(C#N)cc2)ccc1/C(=N\N)c1ccnc(Nc2ccc(C#N)cc2)n1	> 291000 nM	7 nM	> 45000	13 nM	442 nM	16 nM	47 nM	23 nM	17 nM
CCCNC(c1ccnc(Nc2ccc(C#N)cc2)n1)c1ccc(-c2ccc(C#N)cc2)cc1C(F)(F)F (stereo unspecified)	90000 nM	1010 nM	87						
CNC(c1ccnc(Nc2ccc(C#N)cc2)n1)c1ccc(-c2ccc(C#N)cc2)cc1C (stereo unspecified)	12000 nM	33 nM	367	279 nM	9200 nM	2440 nM	1090 nM	153 nM	743 nM
N#Cc1ccc(Nc2nccc(C(NCCO)c3ccc(-c4ccc(C#N)cc4)cc3Cl)n2)cc1 (stereo unspecified)	22000 nM	92 nM	238						
N#Cc1ccc(Nc2nccc(C(NCCCCl)c3ccc(-c4ccc(C#N)cc4)cc3Cl)n2)cc1 (stereo unspecified)	> 244000 nM	195 nM	> 1260						
C/N=C(/c1ccnc(Nc2ccc(C#N)cc2)n1)c1ccc(-c2ccc(C#N)cc2)cc1C	> 47000 nM	12 nM	> 3940	82 nM	> 46700 nM	1540 nM	420 nM	58 nM	373 nM
CCNC(c1ccnc(Nc2ccc(C#N)cc2)n1)c1ccc(-c2ccc(C#N)cc2)cc1C (stereo unspecified)	12000 nM	63 nM	188						
C/N=C(/c1ccnc(Nc2ccc(C#N)cc2)n1)c1ccc(-c2ccc(C#N)cc2)cc1OC	16000 nM	8 nM	1960	83 nM	4460 nM	293 nM	293 nM	61 nM	169 nM
N#Cc1ccc(Nc2nccc(C(NC3CC3)c3ccc(-c4ccc(C#N)cc4)cc3OC(F)(F)F)n2)cc1 (stereo unspecified)	73000 nM	589 nM	125						
N#Cc1ccc(Nc2nccc(/C(=N/N)c3ccc(-c4ccc(C#N)cc4)cc3Cl)n2)cc1	212000 nM	6 nM	33300	76 nM	778 nM	22 nM	67 nM	36 nM	49 nM
N#CCCNC(c1ccnc(Nc2ccc(C#N)cc2)n1)c1ccc(-c2ccc(C#N)cc2)cc1Cl (stereo unspecified)	> 255000 nM	71 nM	> 3600						
CC(C)NC(c1ccnc(Nc2ccc(C#N)cc2)n1)c1ccc(-c2ccc(C#N)cc2)cc1C(F)(F)F (stereo unspecified)	29000 nM	1190 nM	25						
